In ChEMBL document CHEMBL5032502, “Syntheses, Biological Evaluations, and Mechanistic Studies of Benzo[c][1,2,5]oxadiazole Derivatives as Potent PD-L1 Inhibitors with In Vivo Antitumor Activity” (J Med Chem, 2021):
pEC50, pIC50: −log10 of the molar value. Calls of active or inactive are those of the source. The rule behind the calls is not given here.

Key:
[1] = biological target: T1, Programmed cell death protein 1/Programmed cell death 1 ligand 1 (Homo sapiens, UniProt Q9NZQ7); experiment: Inhibition of human PD-1/PD-L1 interaction assessed as blockade activity incubated for 15 mins by HTRF assay; assay type: protein-complex assay
Procedure, shortened: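 Tag1-PD-L1 and Tag2-PD-1 proteins preincubated with compound (0.1 nM to 10 μM, triplicate) 15 min at room temperature, then anti-Tag1-Eu³⁺/anti-Tag2-XL665 added for 2 h at room temperature. Excitation 337 nm, emission 665 and […]. Signal taken as 665/615 ratio ×10 000; IC50 fitted from inhibition rates.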

Jurkat [2] = experiment: Cytotoxicity against human Jurkat cells expressing PD-1/NFAT/Luc assessed as inhibition of cell viability at 10 uM incubated for 24 hrs by CCK8 assay; assay type: functional, cell-based
Procedure, shortened: (§1)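 PD-1⁺/NFAT-luc/Jurkat cells seeded at 20 000 per well, treated with compound in medium with 1% final DMSO for 24 h. CCK8 added for 4 h, then absorbance read.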

CHO-K1 [3] = experiment: Cytotoxicity against CHO-K1 cells expressing PD-L1/aAPC assessed as inhibition of cell viability at 10 uM incubated for 24 hrs by MTT assay; assay type: functional, cell-based; details: Cricetulus griseus
Procedure, shortened: (§2)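 PD-L1⁺/aAPC/CHO-K1 cells (2000/well) or MC38 cells (5000/well) allowed to adhere for 12 h, then exposed to compound in medium with 1% final DMSO for 24 h. MTT added for 4 h, medium replaced with DMSO, absorbance read.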

MC-38 [4] = experiment: Cytotoxicity against mouse MC38 cells assessed as inhibition of cell viability at 10 uM incubated for 24 hrs by MTT assay; assay type: functional, cell-based; procedure, shortened: as §2
[5] = biological target: Programmed cell death protein 1 (Homo sapiens) (UniProt Q15116); experiment: Binding affinity to human PD-1 assessed as dissociation constant by surface plasmon resonance analysis
Procedure, shortened: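 His-tagged human PD-L1 IgV or Fc-tagged human PD-1 IgV immobilized on a CM5 chip by amine coupling in 10 mM sodium acetate, pH 4.5. Compound serially diluted in PBS with 0.05% Tween 20 and 5% DMSO and flowed over the chip. KD fitted by instrument software, mean ± SEM of two to three independent experiments.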

Jurkat [6] = experiment: Cytotoxicity against human Jurkat cells expressing PD-1/NFAT/Luc assessed as inhibition of cell viability at 0.1 to 10 uM incubated for 24 hrs by CCK8 assay; assay type: functional, cell-based; details: dose 0.1-10 µM; procedure, shortened: as §1
CHO-K1 [7] = experiment: Cytotoxicity against CHO-K1 cells expressing PD-L1/aAPC assessed as inhibition of cell viability at 0.1 to 10 uM incubated for 24 hrs by MTT assay; assay type: functional, cell-based; details: Cricetulus griseus, dose 0.1-10 µM; procedure, shortened: as §2
MC-38 [8] = experiment: Cytotoxicity against mouse MC38 cells assessed as inhibition of cell viability at 0.1 to 10 uM incubated for 24 hrs by MTT assay; assay type: functional, cell-based; details: dose 0.1-10 µM; procedure, shortened: as §2
[9] = Half life in Sprague-Dawley rat at 2 mg/kg, iv measured upto 24 hrs by LC-MS analysis; assay type: ADME, organism-based; details: in vivo
Procedure, shortened: (§3)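 Male animals fasted 12 h before dosing. Plasma levels measured by LC-MS, with the prodrug quantified as the parent acid. Mean ± SEM, n = 3.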

[10] = Tmax in Sprague-Dawley rat at 2 mg/kg, iv measured upto 24 hrs by LC-MS analysis; assay type: ADME, organism-based; details: in vivo
Procedure, shortened: (§4)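 Male Sprague-Dawley rats or C57BL/6 mice fasted 12 h before dosing, given oral (po) or intravenous (iv) doses. Plasma levels measured by LC-MS. Parameters reported as mean ± SEM, n = 3.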

[11] = Cmax in Sprague-Dawley rat at 2 mg/kg, iv measured upto 24 hrs by LC-MS analysis; assay type: ADME, organism-based; set-up: route intravenous, dose 2 mg/kg, time <=24; details: in vivo; procedure, shortened: as §3
[12] = AUC (0 to t) in Sprague-Dawley rat at 2 mg/kg, iv measured upto 24 hrs by LC-MS analysis; assay type: ADME, organism-based; set-up: route intravenous, dose 2 mg/kg, time <=24; details: in vivo; procedure, shortened: as §3
[13] = Clearance in Sprague-Dawley rat at 2 mg/kg, iv measured upto 24 hrs by LC-MS analysis; assay type: ADME, organism-based; details: in vivo; procedure, shortened: as §3
[14] = Half life in Sprague-Dawley rat at 10 mg/kg, po measured upto 24 hrs by LC-MS analysis; assay type: ADME, organism-based; details: in vivo; procedure, shortened: as §3
[15] = Tmax in Sprague-Dawley rat at 10 mg/kg, po measured upto 24 hrs by LC-MS analysis; assay type: ADME, organism-based; details: in vivo; procedure, shortened: as §4
[16] = Cmax in Sprague-Dawley rat at 10 mg/kg, po measured upto 24 hrs by LC-MS analysis; assay type: ADME, organism-based; set-up: route oral, dose 10 mg/kg, time <=24; details: in vivo; procedure, shortened: as §3
[17] = AUC (0 to t) in Sprague-Dawley rat at 10 mg/kg, po measured upto 24 hrs by LC-MS analysis; assay type: ADME, organism-based; set-up: route oral, dose 10 mg/kg, time <=24; details: in vivo; procedure, shortened: as §3
[18] = Oral bioavailability in Sprague-Dawley rat at 10 mg/kg measured upto 24 hrs by LC-MS analysis; assay type: ADME, organism-based; details: in vivo; procedure, shortened: as §4
[19] = biological target: Voltage-gated inwardly rectifying potassium channel KCNH2 (Homo sapiens, UniProt Q12809); experiment: Inhibition of human ERG
[20] = biological target: Programmed cell death protein 1/Programmed cell death 1 ligand 1 (Homo sapiens) (UniProt Q15116+Q9NZQ7); details: Jurkat, time 6.0 hrs
[21] = biological target: T1, Programmed cell death protein 1/Programmed cell death 1 ligand 1; experiment: Inhibition of human PD-1/PD-L1 interaction in human Jurkat cells expressing PD-1/NFAT/Luc cocultured with CHO-K1 cells expressing PD-L1/aAPC assessed as Jurkat T-lymphocyte activation measured after 6 hrs by luciferase reporter gene based luminescence assay; assay type: cell-based

T1 sequence (Q15116 whole entry): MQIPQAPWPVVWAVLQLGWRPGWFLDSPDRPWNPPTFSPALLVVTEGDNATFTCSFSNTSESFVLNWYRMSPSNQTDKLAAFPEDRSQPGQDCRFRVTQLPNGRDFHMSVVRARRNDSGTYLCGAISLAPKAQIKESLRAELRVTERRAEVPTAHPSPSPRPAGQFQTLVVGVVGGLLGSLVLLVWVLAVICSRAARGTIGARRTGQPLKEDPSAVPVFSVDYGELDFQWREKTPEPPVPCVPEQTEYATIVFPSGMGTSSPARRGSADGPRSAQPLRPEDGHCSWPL
T1 sequence (Q9NZQ7 whole entry): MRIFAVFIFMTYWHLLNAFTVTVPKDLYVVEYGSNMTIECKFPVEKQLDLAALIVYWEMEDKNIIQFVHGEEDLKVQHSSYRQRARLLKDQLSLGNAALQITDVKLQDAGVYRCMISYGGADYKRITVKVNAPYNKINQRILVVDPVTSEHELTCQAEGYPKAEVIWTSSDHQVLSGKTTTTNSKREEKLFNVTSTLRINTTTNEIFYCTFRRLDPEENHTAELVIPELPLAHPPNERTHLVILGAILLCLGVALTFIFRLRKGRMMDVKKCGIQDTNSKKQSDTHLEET
Sequence of Programmed cell death protein 1 (Homo sapiens) (Q15116 whole entry): as the sequence (Q15116 whole entry) above
Sequence of Voltage-gated inwardly rectifying potassium channel KCNH2 (Q12809 whole entry): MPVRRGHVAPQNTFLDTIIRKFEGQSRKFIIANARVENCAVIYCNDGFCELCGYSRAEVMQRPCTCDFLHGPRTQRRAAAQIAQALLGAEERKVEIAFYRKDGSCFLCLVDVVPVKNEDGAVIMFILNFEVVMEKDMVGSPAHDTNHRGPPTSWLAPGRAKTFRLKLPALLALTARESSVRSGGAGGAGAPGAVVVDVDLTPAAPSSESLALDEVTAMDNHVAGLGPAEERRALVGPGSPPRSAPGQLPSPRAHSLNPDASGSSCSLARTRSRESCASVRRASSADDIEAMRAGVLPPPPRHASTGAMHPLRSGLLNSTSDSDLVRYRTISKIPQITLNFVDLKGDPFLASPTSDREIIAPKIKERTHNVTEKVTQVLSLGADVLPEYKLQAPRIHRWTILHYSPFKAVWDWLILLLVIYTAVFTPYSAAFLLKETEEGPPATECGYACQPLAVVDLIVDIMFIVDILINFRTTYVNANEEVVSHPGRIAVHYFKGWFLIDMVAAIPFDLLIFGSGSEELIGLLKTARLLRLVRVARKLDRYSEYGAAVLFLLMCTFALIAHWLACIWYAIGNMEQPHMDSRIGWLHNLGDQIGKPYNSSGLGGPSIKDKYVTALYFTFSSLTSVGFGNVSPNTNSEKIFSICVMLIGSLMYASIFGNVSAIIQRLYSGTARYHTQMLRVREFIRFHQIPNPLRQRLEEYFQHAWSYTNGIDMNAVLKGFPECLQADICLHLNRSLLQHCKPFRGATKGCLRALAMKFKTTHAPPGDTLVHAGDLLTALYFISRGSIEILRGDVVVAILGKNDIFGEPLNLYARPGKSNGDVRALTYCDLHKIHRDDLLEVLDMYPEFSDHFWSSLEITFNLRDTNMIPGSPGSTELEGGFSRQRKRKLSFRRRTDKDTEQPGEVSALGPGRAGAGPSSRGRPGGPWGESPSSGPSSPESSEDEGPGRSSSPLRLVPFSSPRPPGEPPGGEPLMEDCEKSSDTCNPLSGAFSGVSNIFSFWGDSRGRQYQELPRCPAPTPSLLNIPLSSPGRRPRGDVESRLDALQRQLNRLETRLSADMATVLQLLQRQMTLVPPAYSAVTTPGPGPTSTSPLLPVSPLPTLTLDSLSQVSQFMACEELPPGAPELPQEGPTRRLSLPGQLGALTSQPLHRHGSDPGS

| SMILES | pIC50 [1] | other results |
| --- | --- | --- |
| Cc1c(COc2ccc(CN[C@H](CO)C(=O)O)c(OCc3ccc4nonc4c3)c2)cccc1-c1ccccc1 | 7.47 | – |
| O=C(O)[C@H]1C[C@@H](O)CN1Cc1cc(Cl)c(OCc2cccc(-c3ccccc3)c2Br)cc1OCc1ccc2nonc2c1 | 7.61 | Activity (Jurkat [2]): Active; Activity (CHO-K1 [3]): Active; Activity (MC-38 [4]): Active |
| O=C(O)[C@@H](CO)NCc1cc(Cl)c(OCc2cccc(-c3ccccc3)c2Br)cc1OCc1ccc2nonc2c1 | – | Activity [5]: inactive; Activity (Jurkat [6]): inactive; Activity (CHO-K1 [7]): inactive; Activity (MC-38 [8]): inactive; half-life [9]: 4.04 h; Tmax [10]: 4.8 min; Cmax [11]: 2090 ng/mL; AUC(0-t) at 24 h [12]: 860 ng·h/mL; clearance [13]: 39.6 mL/min/kg; half-life [14]: 4.17 h; Tmax [15]: 2.33 h; Cmax [16]: 4.46 ng/mL; AUC(0-t) at 24 h [17]: 15.2 ng·h/mL; bioavailability [18]: 0.35%; pIC50 [19]: < 4.52; RLU [20]: 1.81 |
| O=C(O)[C@@H](CO)NCc1cc(Br)c(OCc2cccc(-c3ccccc3)c2Br)cc1OCc1ccc2nonc2c1 | 7.56 | – |
| O=S(=O)(O)CCNCc1cc(Cl)c(OCc2cccc(-c3ccccc3)c2Br)cc1OCc1ccc2nonc2c1 | 7.57 | – |
| O=C(O)[C@@H](CO)NCc1cc(Cl)c(OCc2cccc(-c3ccccc3)c2Cl)cc1OCc1ccc2nonc2c1 | 8.48 | – |
| O=C1CC[C@@H](CNCc2cc(Cl)c(OCc3cccc(-c4ccccc4)c3Cl)cc2OCc2ccc3nonc3c2)N1 | 7.67 | – |
| CC(=O)NCCNCc1cc(Cl)c(OCc2cccc(-c3ccccc3)c2Br)cc1OCc1ccc2nonc2c1 | 6.89 | – |
| O=C(O)[C@@H](CO)NCc1cc(Cl)c(OCc2cccc(-c3cccc(F)c3)c2Cl)cc1OCc1ccc2nonc2c1 | 8.19 | Activity (Jurkat [6]): inactive; Activity (CHO-K1 [7]): inactive; Activity (MC-38 [8]): inactive |
| O=C(O)[C@@H](CO)NCc1cc(F)c(OCc2cccc(-c3ccccc3)c2Cl)cc1OCc1ccc2nonc2c1 | 8.02 | – |
| Clc1cc(CNCCN2CCCCC2)c(OCc2ccc3nonc3c2)cc1OCc1cccc(-c2ccccc2)c1Cl | 6.54 | – |
| Cc1c(COc2ccc(CN[C@H](CO)C(=O)O)c(OCc3ccc4ccoc4c3)c2)cccc1-c1ccccc1 | 5.63 | – |
| OC[C@H](O)CNCc1cc(Cl)c(OCc2cccc(-c3ccccc3)c2Br)cc1OCc1ccc2nonc2c1 | 7.84 | – |
| O=C(O)[C@@H](CO)NCc1cc(Cl)c(OCc2cccc(-c3ccc(F)cc3)c2Cl)cc1OCc1ccc2nonc2c1 | 7.25 | – |
| O=C(O)[C@@H](CO)NCc1cc(Cl)c(OCc2cccc(-c3cccc(OCCCO)c3)c2Cl)cc1OCc1ccc2nonc2c1 | 7.22 | – |
| COc1cccc(-c2cccc(COc3cc(OCc4ccc5nonc5c4)c(CN[C@H](CO)C(=O)O)cc3Cl)c2Br)c1 | 8.11 | – |
| COc1nc(OCc2cccc(-c3ccccc3)c2C)ccc1CNCCNC(C)=O | – | Activity (Jurkat [2]): Active; Activity (CHO-K1 [3]): Active; Activity (MC-38 [4]): Active |
| O=C(O)[C@@H](CO)NCc1cc(Cl)c(OCc2cccc(-c3cccc(OCCCO)c3)c2Br)cc1OCc1ccc2nonc2c1 | 7.51 | – |
| O=C(O)[C@@H](CO)NCc1cc(F)c(OCc2cccc(-c3ccccc3)c2Br)cc1OCc1ccc2nonc2c1 | 8.11 | Activity (Jurkat [6]): inactive; Activity (CHO-K1 [7]): inactive; Activity (MC-38 [8]): inactive |
| O=C(O)[C@@H](CO)NCc1cc(Cl)c(OCc2cccc(-c3cccc(F)c3F)c2Cl)cc1OCc1ccc2nonc2c1 | 6.79 | – |
| OC[C@@H](O)CNCc1cc(Cl)c(OCc2cccc(-c3ccccc3)c2Br)cc1OCc1ccc2nonc2c1 | 7.80 | – |

| SMILES | pIC50 [1] | other results |
| --- | --- | --- |
| NS(=O)(=O)CCNCc1cc(Cl)c(OCc2cccc(-c3ccccc3)c2Br)cc1OCc1ccc2nonc2c1 | 6.47 | – |
| O=C(O)[C@@H](CO)NCc1ccc(OCc2cccc(-c3ccccc3)c2C(F)(F)F)cc1OCc1ccc2nonc2c1 | 5.86 | – |
| O=C(O)[C@@H](CO)NCc1cc(Cl)c(OCc2cccc(-c3cccc(O)c3)c2Cl)cc1OCc1ccc2nonc2c1 | 7.23 | – |
| CN1CCN(Cc2cc(Cl)c(OCc3cccc(-c4ccccc4)c3Br)cc2OCc2ccc3nonc3c2)CC1 | 5.44 | – |
| O=C(O)[C@@H](CO)NCc1cc(Cl)c(OCc2cccc(-c3cccc(OCCO)c3)c2Cl)cc1OCc1ccc2nonc2c1 | 6.99 | – |
| O=C(O)[C@@H]1CCCCN1Cc1cc(Cl)c(OCc2cccc(-c3ccccc3)c2Br)cc1OCc1ccc2nonc2c1 | 7.88 | – |
| OC1CCN(Cc2cc(Cl)c(OCc3cccc(-c4ccccc4)c3Br)cc2OCc2ccc3nonc3c2)CC1 | 5.98 | – |
| OCCNCc1cc(Cl)c(OCc2cccc(-c3ccccc3)c2Br)cc1OCc1ccc2nonc2c1 | 7.51 | – |
| Cc1c(COc2ccc(CN[C@H](CO)C(=O)O)c(OCc3cccc(C#N)c3)c2)cccc1-c1ccccc1 | 7.45 | Activity (Jurkat [2]): Active; Activity (CHO-K1 [3]): Active; Activity (MC-38 [4]): Active; pEC50 [21]: 5.68; RLU [20]: 1.83 |
| Cc1c(COc2cc(OCc3ccc4nonc4c3)c(CN[C@H](CO)C(=O)O)cc2Cl)cccc1-c1ccccc1 | 7.78 | – |
| CC(C)(C)OC[C@@H](NCc1cc(Cl)c(OCc2cccc(-c3ccccc3)c2Cl)cc1OCc1ccc2nonc2c1)C(=O)N[C@H](CO)C(=O)O | 6.41 | – |
| O=C(O)[C@@H](CO)NCc1cc(Cl)c(OCc2cccc(-c3cccc(F)c3)c2Br)cc1OCc1ccc2nonc2c1 | 8.09 | Activity (Jurkat [6]): inactive; Activity (CHO-K1 [7]): inactive; Activity (MC-38 [8]): inactive |
| O=C(O)[C@@H](CO)NCc1cc(Cl)c(OCc2cccc(-c3cccc(Cl)c3)c2Br)cc1OCc1ccc2nonc2c1 | 7.61 | – |
| Cc1c(COc2ccc(CN[C@H](CO)C(=O)O)c(OCc3cccc4nonc34)c2)cccc1-c1ccccc1 | 5.67 | – |
| OC1CCC(NCc2cc(Cl)c(OCc3cccc(-c4ccccc4)c3Br)cc2OCc2ccc3nonc3c2)CC1 (centres undefined) | 7.24 | – |
| O=C(O)[C@@H](CO)NCc1cc(Cl)c(OCc2cccc(-c3ccccc3)c2F)cc1OCc1ccc2nonc2c1 | 8.46 | Activity (Jurkat [6]): inactive; Activity (CHO-K1 [7]): inactive; Activity (MC-38 [8]): inactive |
| Cc1c(COc2ccc(CN[C@H](CO)C(=O)O)c(OCc3ccc4nsnc4c3)c2)cccc1-c1ccccc1 | 6.69 | – |
| O=C(O)C1CN(Cc2cc(Cl)c(OCc3cccc(-c4ccccc4)c3Br)cc2OCc2ccc3nonc3c2)C1 | 7.28 | – |
| CS(=O)(=O)c1ccc(-c2cccc(COc3cc(OCc4ccc5nonc5c4)c(CN[C@H](CO)C(=O)O)cc3Cl)c2Cl)cc1 | < 6.00 | – |
| CC(C)C[C@H](NCc1cc(Cl)c(OCc2cccc(-c3ccccc3)c2Cl)cc1OCc1ccc2nonc2c1)C(=O)N[C@H](CC(C)C)C(=O)O | 5.80 | – |
| O=C(O)CNCc1cc(Cl)c(OCc2cccc(-c3ccccc3)c2Br)cc1OCc1ccc2nonc2c1 | 7.47 | – |
